tested on: T1, OR2T6 C23G; details: stereoisomer not certain
T1 sequence (whole entry): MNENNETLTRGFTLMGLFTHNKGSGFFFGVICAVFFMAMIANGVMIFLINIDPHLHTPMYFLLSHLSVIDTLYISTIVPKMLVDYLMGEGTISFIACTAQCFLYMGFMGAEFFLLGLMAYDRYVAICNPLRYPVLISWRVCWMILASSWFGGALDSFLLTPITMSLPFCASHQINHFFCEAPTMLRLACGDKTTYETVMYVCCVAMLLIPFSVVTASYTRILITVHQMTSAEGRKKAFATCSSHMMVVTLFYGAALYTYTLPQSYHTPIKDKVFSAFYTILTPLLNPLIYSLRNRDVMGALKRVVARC
Method in brief: (§1)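 Values were gathered from published papers (main text and supplementary material), with extra details requested from the original authors when needed, and checked for typos and inconsistencies. Each receptor–molecule pair is called responsive (active) if the original authors judged the measured signal statistically different from baseline, and non-responsive (inactive) otherwise. Assay methods varied by source, often transient mammalian cell-line luciferase assays. Recorded details include cell line, G-protein, co-transfected protein and tags.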

Structure (SMILES)	odorant receptor agonist call
CCCC(S)CCOC(C)=O (stereo not drawn)	inactive
Cc1cnc(C)c(C)n1	inactive
CCC1OC(C)=C(O)C1=O (stereo not drawn)	inactive
CCC1OC(=O)C(O)=C1C (stereo not drawn)	inactive
CC1=C(O)C(=O)C(C)O1 (stereo not drawn)	inactive
CC1=NC(C)C(C)S1 (stereo not drawn)	inactive
CCCCCCC=CCCC=O	inactive
CC1=C(O)C(=O)OC1C (stereo not drawn)	inactive

biological target: T2, OR2T7 (Homo sapiens) (UniProt P0C7T2); details: stereoisomer not certain
T2 sequence (whole entry): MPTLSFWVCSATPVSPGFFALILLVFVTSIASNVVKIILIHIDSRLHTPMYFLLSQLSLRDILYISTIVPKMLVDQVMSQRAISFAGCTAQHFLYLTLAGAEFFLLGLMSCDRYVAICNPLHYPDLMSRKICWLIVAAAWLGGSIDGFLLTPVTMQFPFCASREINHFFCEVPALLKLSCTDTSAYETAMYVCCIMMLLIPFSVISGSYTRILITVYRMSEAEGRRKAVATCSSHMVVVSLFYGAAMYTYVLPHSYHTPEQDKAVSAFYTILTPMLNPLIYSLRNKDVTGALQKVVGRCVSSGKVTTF
Method in brief: as §1

Structure (SMILES)	odorant receptor agonist call
CC(CO)CS (stereo not drawn)	inactive
CC(=O)c1c(C)c([N+](=O)[O-])c(C(C)(C)C)c([N+](=O)[O-])c1C	inactive
CCC(S)C(C)CO (stereo not drawn)	inactive
CCCCC(S)C(C)CO (stereo not drawn)	inactive
CCCCCC(S)C(C)CO (stereo not drawn)	inactive
CCCCCCC=CCCC=O	inactive
CC1CCCCCCCCCCCCC(=O)C1 (stereo not drawn)	inactive
CCCCCC(=O)C(C)C(C)=O (stereo not drawn)	inactive

tested on: T3, OR2T7; details: stereoisomer not certain
T3 sequence (whole entry): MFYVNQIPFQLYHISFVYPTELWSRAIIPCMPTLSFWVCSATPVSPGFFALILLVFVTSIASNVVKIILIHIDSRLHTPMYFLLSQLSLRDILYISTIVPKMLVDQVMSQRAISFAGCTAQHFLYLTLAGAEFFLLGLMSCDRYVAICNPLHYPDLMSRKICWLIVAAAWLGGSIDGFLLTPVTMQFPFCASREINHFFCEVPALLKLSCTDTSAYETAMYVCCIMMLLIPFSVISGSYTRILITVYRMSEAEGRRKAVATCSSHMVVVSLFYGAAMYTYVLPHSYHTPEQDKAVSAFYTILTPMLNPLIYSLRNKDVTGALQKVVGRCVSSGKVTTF
Method in brief: as §1

Structure (SMILES)	odorant receptor agonist call
CCCC(S)CCOC(C)=O (stereo not drawn)	inactive
Cc1cnc(C)c(C)n1	inactive
CCC1OC(C)=C(O)C1=O (stereo not drawn)	inactive
CCC1OC(=O)C(O)=C1C (stereo not drawn)	inactive
CC1=C(O)C(=O)C(C)O1 (stereo not drawn)	inactive
CC1=NC(C)C(C)S1 (stereo not drawn)	inactive
CC1=C(O)C(=O)OC1C (stereo not drawn)	inactive
